Laboratory results as given in ChEMBL document CHEMBL1130202, “Biologically active heteroarotinoids exhibiting anticancer activity and decreased toxicity” (J Med Chem, 1997).
Active and inactive are the calls of the source. The rule behind the calls is not given here.

How the values were obtained:
Mus musculus [1] = species on record: Mus musculus; test: Effect of compound on thymus to body weight ratios in mice at high dose on day 65; all the animals died by day 65; type: functional, organism-based
In short: (§1)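 Male B6D2F1 mice were dosed daily by gavage in corn oil, with TTNPB given at 0.1–0.8 or 0.01/0.05 mg/kg/day. Thymus-to-body weight ratio (×1000) was taken at necropsy on day 65 against vehicle 1, or on day 25 for the 0.01/0.05 groups against vehicle 2. Mean ± SD of 4–8 animals, reported as % difference from vehicle.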

Mus musculus [2] = species on record: Mus musculus; test: Effect of compound on white blood cells levels in mice at low dose on day 65; type: functional
In short: (§2)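 Male B6D2F1 mice were gavaged daily with compound in corn oil at low, mid 1, mid 2 or high dose. Serum triglycerides and circulating white blood cells were measured on the stated day (8, 29, 36, 65). Values are group mean ± SD expressed as % relative to corn-oil vehicle, with significance at p ≤ 0.05.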

Mus musculus [3] = species on record: Mus musculus; test: Effect of compound on serum Alkaline phosphatase levels in mice at low dose on day 36; type: functional
In short: (§3)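 Male B6D2F1 mice dosed daily by oral gavage in corn oil at low, mid 1, mid 2 or high dose. Blood sampled on set days (8, 29, 36, 65) for clinical chemistry, serum alkaline phosphatase and triglycerides. Group mean ± SD reported as % relative to vehicle 1; significance p < 0.05 versus corn oil vehicle.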

Mus musculus [4] = species on record: Mus musculus; test: Effect of compound on serum Alkaline phosphatase levels in mice at mid dose 1 on day 36; type: functional; in short: as §3
Mus musculus [5] = species on record: Mus musculus; test: Enlarged lymph in gross pathological observations in mice with hypervitaminosis A at mid dose 1 with gross observations/total number of mice in group; 6/16; type: functional, organism-based
Mus musculus [6] = species on record: Mus musculus; test: Enlarged spleen in Gross pathological observations in mice with hypervitaminosis A at low dose with gross observations/total number of mice in group; 3/16; type: functional, organism-based
Mus musculus [7] = species on record: Mus musculus; test: Compound toxicity determined by total dose to termination (day 25/65) in high dose; type: functional
In short: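 Male B6D2F1 mice given daily oral gavage in corn oil; dosages increased during the study (day 30 or day 51 depending on compound). Cumulative dose in mg/kg administered up to termination (day 65, or day 25 for TTNPB 0.01/0.05 mg/kg/day groups).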

Mus musculus [8] = test: Effect of compound on Spleen to body weight ratios in mice at 0.8 mg/kg/day dose on day 65; dead by day 65; type: functional, organism-based
In short: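 Male B6D2F1 mice dosed daily by gavage with compound in corn oil; vehicle 1 (corn oil) controls run to termination on day 65. Low, mid 1, mid 2 and high dose groups, with dosage increases partway through the study. Organ-to-body weight ratios (×1000) taken at necropsy on day 65, reported as mean ± SD for 4 to 8 animals and as % difference from vehicle.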

Mus musculus [9] = test: Effect of compound on adrenal to body weight ratios in mice at 0.4 mg/kg/day dose; all the animals died by day 65; type: functional, organism-based
Mus musculus [10] = test: Effect of compound on right testicle to body weight ratios in mice at 0.05 mg/kg/day dose on day 25; dead on day 65; type: functional, organism-based
Mus musculus [11] = test: Effect of compound on right testicle to body weight ratios in mice at 0.05 mg/kg/day dose; all the animals died by day 65; type: functional, organism-based
Mus musculus [12] = test: Effect of compound on right testicle to body weight ratios in mice at 0.4 mg/kg/day dose on day 65; dead on day 65; type: functional, organism-based
Mus musculus [13] = test: Effect of compound on Spleen to body weight ratios in mice at 0.01 mg/kg/day dose; all the animals died by day 65; type: functional, organism-based
Mus musculus [14] = test: Total dose of 10% weight loss in mice at 0.01 mg/kg/day; type: functional
Mus musculus [15] = test: Effect of compound on thymus to body weight ratios in mice at 0.4 mg/kg/day dose; all the animals died by day 65; type: functional, organism-based; in short: as §1
Mus musculus [16] = test: Effect of compound on thymus to body weight ratios in mice at 0.8 mg/kg/day dose; all the animals died by day 65; type: functional, organism-based; in short: as §1
Mus musculus [17] = test: Avoiding pressure on limbs at 0.2 mg/kg/day dose in mice with hypervitaminosis; 0/16; type: functional, organism-based; settings: Limb
Mus musculus [18] = test: Skin scaling at 0.2 mg/kg/day in mice with hypervitaminosis; 14/16; type: functional, organism-based
Mus musculus [19] = test: Approximate day to determine 10% weight loss in mice at 0.01 mg/kg/day; type: functional
In short: (§4)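 Male B6D2F1 mice dosed daily by gavage in corn oil; body weights followed to termination (day 65, or day 25 for TTNPB 0.01/0.05 mg/kg/day groups) and compared with the matching vehicle group. Value is approximate day of onset of 10% body weight reduction versus vehicle.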

Mus musculus [20] = test: Approximate day to determine 10% weight loss in mice at 0.05 mg/kg/day; type: functional; in short: as §4
Mus musculus [21] = test: Calculated 30-day maximally tolerated dose based on 10% weight loss in mice at 0.05 mg/kg/day; type: functional
[22] = Mortality rate in mice at 0.01 mg/kg/day; type: ADME, organism-based; settings: mouse, in vivo
In short: (§5)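 Male B6D2F1 mice given compound daily by gavage in corn oil at the stated dose levels, with corn oil vehicle controls. Deaths counted as animals found dead or sacrificed moribund, with day(s) of death recorded. Heteroarotinoid groups ran to day 65 and low-dose reference groups to day 25.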

[23] = Mortality rate in mice at 0.1 mg/kg/day; range (12-24); type: ADME, organism-based; settings: mouse, in vivo; in short: as §5
[24] = Mortality rate in mice at 0.8 mg/kg/day; range (7-8); type: ADME, organism-based; settings: mouse, in vivo; in short: as §5
Mus musculus [25] = test: Fracture incidents in mouse at 0.1 mg/kg/day
Mus musculus [26] = test: Effects of retinoids on thymus to body weight ratios in mice at 0.01 mg/kg/day dose
Mus musculus [27] = test: Effects of retinoids on thymus to body weight ratios in mice at 0.05 mg/kg/day dose
Mus musculus [28] = test: Effect of compound on Spleen to body weight ratios in mice at 0.05 mg/kg/day dose; measured on day 25
Mus musculus [29] = test: Effect of compound on adrenal to body weight ratios in mice at 0.01 mg/kg/day dose; measured on day 25
Mus musculus [30] = species on record: Mus musculus; test: Skin scaling in mice at high dose with Hypervitaminosis; 0/16; type: functional, organism-based
Mus musculus [31] = species on record: Mus musculus; test: Skin scaling in mice at mid dose 1 with Hypervitaminosis; 1/16; type: functional, organism-based
Mus musculus [32] = species on record: Mus musculus; test: Fracture incidence in mouse at high dose; 2/8
Mus musculus [33] = species on record: Mus musculus; test: Fracture incidence in mouse at mid dose 2; 0/8
Mus musculus [34] = species on record: Mus musculus; test: Effect of compound on white blood cells levels in mice at low dose on day 8; type: functional; in short: as §2
Mus musculus [35] = species on record: Mus musculus; test: Avoiding pressure on limbs in mice at high dose with Hypervitaminosis; 4/16; type: functional, organism-based; settings: Limb
Mus musculus [36] = species on record: Mus musculus; test: Effect of compound on serum triglycerides levels in mice at mid dose 2 on day 8; type: functional; in short: as §2
Mus musculus [37] = species on record: Mus musculus; test: Enlarged spleen in Gross pathological observations in mice with hypervitaminosis A at mid dose 1 with gross observations/total number of mice in group; 1/16; type: functional, organism-based
Mus musculus [38] = species on record: Mus musculus; test: Skin scaling in mice at high dose with Hypervitaminosis; 2/16; type: functional, organism-based
Mus musculus [39] = species on record: Mus musculus; test: Avoiding pressure on limbs in mice at mid dose 1 with Hypervitaminosis 0/16; type: functional, organism-based; settings: Limb

Q: What does the source list for C/C(=C\c1ccc(C(=O)O)cc1)c1ccc2c(c1)C(C)(C)CCO2?
A: Activity (Mus musculus [1]): Toxic; Activity (Mus musculus [2]): 4.27; Activity (Mus musculus [3]): 77.4; Activity (Mus musculus [4]): 81.5; Activity (Mus musculus [5]): Weak activity; Activity (Mus musculus [6]): inactive; Total dose (Mus musculus [7]): 1176.8 mg/kg

Q: For C/C(=C\c1ccc(C(=O)O)cc1)c1ccc2c(c1)C(C)(C)CCC2(C)C, which Activity (Mus musculus [8]) is on record?
A: Toxic

Q: And the Activity (Mus musculus [9])?
A: Toxic

Q: And the Activity (Mus musculus [10])?
A: Toxic

Q: What about the Activity (Mus musculus [11]) of the same compound?
A: Toxic

Q: And the Activity (Mus musculus [12])?
A: Toxic

Q: And the Activity (Mus musculus [13])?
A: Toxic

Q: What about the Dose (Mus musculus [14]) of the same compound?
A: >0.25 mg/kg

Q: And the Activity (Mus musculus [15])?
A: Toxic

Q: What about the Activity (Mus musculus [16]) of the same compound?
A: Toxic

Q: What about the Activity (Mus musculus [17]) of the same compound?
A: inactive

Q: And the Activity (Mus musculus [18])?
A: Active

Q: What about the Activity (Mus musculus [19]) of the same compound?
A: >25

Q: And the Activity (Mus musculus [20])?
A: 8

Q: What about the Max tolerated dose (Mus musculus [21]) of the same compound?
A: 0.001 mg/kg

Q: What about the Mortality [22] of the same compound?
A: 0 day of death

Q: What about the Mortality [23] of the same compound?
A: 7 day of death

Q: And the Mortality [24]?
A: 16 day of death

Q: And the Activity (Mus musculus [25])?
A: 5.7

Q: What about the Activity (Mus musculus [26]) of the same compound?
A: Toxic

Q: And the Activity (Mus musculus [27])?
A: Toxic

Q: And the Activity (Mus musculus [28])?
A: Toxic

Q: And the Activity (Mus musculus [29])?
A: Toxic

Q: Which Activity (Mus musculus [30]) does the source give for CC(/C=C/C=C(\C)c1ccc2c(c1)C(C)(C)CCS2)=C\C(=O)O here?
A: inactive

Q: And the Activity (Mus musculus [31])?
A: inactive

Q: What about the Activity (Mus musculus [32]) of the same compound?
A: Weak activity

Q: What about the Activity (Mus musculus [33]) of the same compound?
A: inactive

Q: With CC(/C=C/C=C(\C)c1ccc2c(c1)C(C)(C)CCO2)=C\C(=O)O as the compound, how does the Activity (Mus musculus [34]) read?
A: 4.84

Q: And the Activity (Mus musculus [35])?
A: Weak activity

Q: What about the Activity (Mus musculus [36]) of the same compound?
A: 112.3

Q: And the Activity (Mus musculus [37])?
A: inactive

Q: What about the Activity (Mus musculus [38]) of the same compound?
A: inactive

Q: What about the Activity (Mus musculus [39]) of the same compound?
A: inactive
